Data as given in ChEMBL document CHEMBL1139157, “2,5-Disubstituted pyridines: the discovery of a novel series of 5-HT2A ligands” (Bioorg Med Chem Lett, 2007).

Key:
[1] = target: 5-hydroxytryptamine receptor 2A (Homo sapiens, UniProt P28223); assay: Displacement of [3H]ketanserin from human 5HT2A receptor expressed in CHO cells; format: cell-based
D(2) dopamine receptor = D(2) dopamine receptor (Homo sapiens, UniProt P14416); assay: Displacement of [3H]spiperone from human dopamine D2 receptor expressed in CHO cells; format: cell-based
Chain of D(2) dopamine receptor (P14416 whole entry): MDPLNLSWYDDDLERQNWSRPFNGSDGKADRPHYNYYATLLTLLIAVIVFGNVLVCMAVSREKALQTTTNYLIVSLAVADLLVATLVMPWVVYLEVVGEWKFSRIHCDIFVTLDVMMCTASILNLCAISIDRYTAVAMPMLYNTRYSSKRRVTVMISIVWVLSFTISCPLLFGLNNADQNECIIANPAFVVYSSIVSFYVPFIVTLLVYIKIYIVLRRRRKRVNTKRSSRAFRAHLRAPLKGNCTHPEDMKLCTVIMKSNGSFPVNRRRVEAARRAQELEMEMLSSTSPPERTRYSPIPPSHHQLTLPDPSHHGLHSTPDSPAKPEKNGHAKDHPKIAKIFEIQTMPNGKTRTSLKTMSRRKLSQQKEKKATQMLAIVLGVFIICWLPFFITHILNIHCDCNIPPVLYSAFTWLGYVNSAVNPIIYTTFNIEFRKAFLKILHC

[2] = target: T1, 5-hydroxytryptamine receptor 2C (Homo sapiens, UniProt P28335); assay: Displacement of [3H][…] from human 5HT2C receptor expressed in CHO cells; format: cell-based
T1 sequence (P28335 whole entry): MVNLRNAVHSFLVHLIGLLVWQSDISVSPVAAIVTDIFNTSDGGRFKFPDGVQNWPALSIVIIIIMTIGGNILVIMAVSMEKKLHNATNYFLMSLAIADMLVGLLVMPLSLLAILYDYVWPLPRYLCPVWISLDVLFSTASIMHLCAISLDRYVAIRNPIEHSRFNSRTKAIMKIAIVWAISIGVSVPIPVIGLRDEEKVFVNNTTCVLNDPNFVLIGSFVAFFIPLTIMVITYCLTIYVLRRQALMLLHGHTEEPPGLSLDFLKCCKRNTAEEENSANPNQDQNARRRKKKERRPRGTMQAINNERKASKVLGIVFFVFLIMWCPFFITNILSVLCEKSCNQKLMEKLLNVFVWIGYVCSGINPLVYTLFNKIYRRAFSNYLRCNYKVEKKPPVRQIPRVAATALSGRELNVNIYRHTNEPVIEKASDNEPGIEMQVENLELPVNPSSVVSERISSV

[3] = target: Voltage-gated inwardly rectifying potassium channel KCNH2 (Homo sapiens, UniProt Q12809); assay: Displacement of [3H]dofetilide from hERG expressed in HEK cells; format: cell-based, HEK293
Chain of Voltage-gated inwardly rectifying potassium channel KCNH2 (Q12809 whole entry): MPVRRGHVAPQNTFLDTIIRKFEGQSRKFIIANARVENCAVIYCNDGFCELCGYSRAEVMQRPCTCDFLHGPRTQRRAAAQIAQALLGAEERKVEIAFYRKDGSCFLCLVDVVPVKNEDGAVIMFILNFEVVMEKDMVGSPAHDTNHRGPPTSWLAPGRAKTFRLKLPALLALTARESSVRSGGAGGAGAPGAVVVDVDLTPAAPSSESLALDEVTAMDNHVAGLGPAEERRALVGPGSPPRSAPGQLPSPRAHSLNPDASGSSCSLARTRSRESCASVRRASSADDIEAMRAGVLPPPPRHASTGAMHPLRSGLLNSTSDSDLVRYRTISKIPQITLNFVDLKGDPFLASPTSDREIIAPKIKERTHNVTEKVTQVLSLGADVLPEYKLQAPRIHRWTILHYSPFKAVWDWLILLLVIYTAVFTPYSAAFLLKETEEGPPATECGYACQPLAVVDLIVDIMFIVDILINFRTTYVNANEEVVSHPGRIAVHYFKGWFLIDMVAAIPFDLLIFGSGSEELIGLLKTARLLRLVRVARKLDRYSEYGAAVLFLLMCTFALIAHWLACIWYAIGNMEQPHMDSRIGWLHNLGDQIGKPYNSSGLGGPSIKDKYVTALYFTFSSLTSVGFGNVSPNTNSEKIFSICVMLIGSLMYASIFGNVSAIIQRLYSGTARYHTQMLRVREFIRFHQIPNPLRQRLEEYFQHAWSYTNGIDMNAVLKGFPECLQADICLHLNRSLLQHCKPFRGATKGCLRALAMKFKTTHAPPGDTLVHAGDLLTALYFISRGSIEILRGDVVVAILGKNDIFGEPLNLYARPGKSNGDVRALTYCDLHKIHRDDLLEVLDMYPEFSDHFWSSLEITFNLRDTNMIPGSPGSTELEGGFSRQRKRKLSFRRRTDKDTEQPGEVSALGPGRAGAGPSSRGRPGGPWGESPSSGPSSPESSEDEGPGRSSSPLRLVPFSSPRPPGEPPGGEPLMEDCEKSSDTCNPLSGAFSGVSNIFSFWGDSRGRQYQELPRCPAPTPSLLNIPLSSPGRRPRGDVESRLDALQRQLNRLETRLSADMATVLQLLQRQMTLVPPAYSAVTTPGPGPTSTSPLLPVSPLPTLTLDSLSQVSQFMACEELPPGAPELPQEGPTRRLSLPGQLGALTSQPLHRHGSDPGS

[4] = target: Serotonin 2 receptors; 5-HT2a & 5-HT2c (Homo sapiens) (UniProt P28223+P28335); assay: Selectivity for human 5HT2A receptor over human 5HT2C receptor
Chain of Serotonin 2 receptors; 5-HT2a & 5-HT2c (Homo sapiens) (P28223 whole entry, looked up, one chain of several): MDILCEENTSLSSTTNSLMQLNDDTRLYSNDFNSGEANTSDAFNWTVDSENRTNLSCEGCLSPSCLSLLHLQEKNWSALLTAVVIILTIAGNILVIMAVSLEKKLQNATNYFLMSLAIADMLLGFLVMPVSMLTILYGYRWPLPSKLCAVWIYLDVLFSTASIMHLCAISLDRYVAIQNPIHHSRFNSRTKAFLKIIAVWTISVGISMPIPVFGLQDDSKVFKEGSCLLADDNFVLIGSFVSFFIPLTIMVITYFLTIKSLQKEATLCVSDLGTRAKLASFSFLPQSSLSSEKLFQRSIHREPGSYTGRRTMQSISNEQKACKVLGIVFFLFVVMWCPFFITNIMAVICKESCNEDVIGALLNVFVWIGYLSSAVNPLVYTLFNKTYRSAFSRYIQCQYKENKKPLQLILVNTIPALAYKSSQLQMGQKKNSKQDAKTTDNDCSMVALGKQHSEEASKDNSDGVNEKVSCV

Rattus norvegicus = assay: Receptor occupancy ex vivo by displacement of tritiated radioligand from 5HT2A receptor in rat at 5 mg/kg, po; format: functional
In short: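 Rats dosed 5 mg/kg po; [3H] selective 5-HT2A radioligand (6 lCi) given by tail vein injection. Read at 1 h. Occupancy (%) = 100 − [100·(compound counts/vehicle counts)], with vehicle counts taken as total binding.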

[5] = Drug level in rat plasma at 5 mg/kg, po after 1 hr; format: ADME, organism-based; set-up: dose 5 mg/kg, route oral
In short: (§1)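 Rats given 5 mg/kg po, with a radiolabeled selective 5-HT2A ligand co-administered; drug concentrations in plasma and brain measured at 1 h after dosing.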

[6] = Drug level in rat brain at 5 mg/kg, po after 1 hr; format: ADME, organism-based; set-up: dose 5 mg/kg, route oral; settings: read-out: Drug uptake; in short: as §1

Chain of 5-hydroxytryptamine receptor 2A (P28223 whole entry): as the sequence (P28223 whole entry, looked up, one chain of several) above

| Ki [1] [nM] | Ki (D(2) dopamine receptor) [nM] | Ki [2] [nM] | Ratio Ki [4] | Ki (D(2) dopamine receptor; cho) [nM] | concentration at 1 h [5] [nM] | concentration at 1 h [6] [nM] | Compound | Ki [3] [nM] | Activity (Rattus norvegicus) [%] |
| --- | --- | --- | --- | --- | --- | --- | --- | --- | --- |
| 65 | > 2000 | – | – | – | – | – | COc1cc(F)ccc1/C=C/c1ccc(S(=O)(=O)c2ccccc2F)cn1 | – | – |
| 17 | > 1000 | > 4000 | – | – | – | – | O=S(=O)(c1ccc(F)cc1)c1ccc(/C=C/c2ccc(F)cc2)nc1 | – | – |
| 0.7 | > 2000 | 25 | – | – | – | – | [O-][S+](c1ccccc1)c1ccc(/C=C/c2ccc(F)cc2F)nc1 (single isomer, unassigned; form 2) [listing 1 of 2 here] | 6500 | – |
| – | – | – | 38 | – | – | – | [O-][S+](c1ccccc1)c1ccc(/C=C/c2ccc(F)cc2F)nc1 (stereo in doubt; 30) [listing 1 of 2 here] | – | – |
| 30 | – | 2400 | – | > 2000 | – | – | [O-][S+](c1ccccc1)c1ccc(/C=C/c2ccc(F)cc2F)nc1 (single isomer, unassigned; form 1) [listing 1 of 2 here] | 4200 | – |
| 7.7 | > 2000 | 200 | 26 | – | – | – | [O-][S+](c1ccccc1)c1ccc(/C=C/c2ccc(F)cc2)nc1 (configuration not stated) | 3900 | – |
| 9.6 | > 1000 | > 4000 | > 420 | – | – | – | O=S(=O)(c1ccc(/C=C/c2ccc(F)cc2)nc1)c1cccc(F)c1 | > 9000 | – |
| 28 | > 1000 | > 4000 | > 140 | – | – | – | O=S(=O)(c1ccc(F)cc1)c1ccc(/C=C/c2ccc(F)cc2)cn1 | 3300 | – |
| 790 | > 2000 | > 4000 | > 5 | – | – | – | O=S(=O)(c1ccc(/C=C/c2ccncc2)nc1)c1ccccc1F | 4200 | – |
| 23 | > 1000 | 2700 | – | – | – | – | O=S(=O)(c1ccc(F)cc1)c1ccc(CCc2ccc(F)cc2)nc1 | – | – |
| – | – | – | 80 | – | – | – | [O-][S+](c1ccccc1)c1ccc(/C=C/c2ccc(F)cc2F)nc1 (single isomer, unassigned; form 1) [listing 2 of 2 here] | – | – |
| 5.4 | > 1000 | > 4000 | > 740 | – | – | – | O=S(=O)(c1ccc(/C=C/c2ccc(F)cc2)nc1)c1ccccc1F | > 9000 | – |
| 150 | > 2000 | > 4000 | > 27 | – | – | – | O=S(=O)(c1ccc(/C=C/c2cccc(F)c2)nc1)c1ccccc1F | > 9000 | – |
| 7.4 | > 1000 | > 4000 | > 540 | – | – | – | O=S(=O)(c1ccccc1)c1ccc(/C=C/c2ccc(F)cc2)nc1 | > 9000 | – |
| 0.19 | > 2000 | 580 | 3000 | – | – | – | O=S(=O)(c1ccc(/C=C/c2ccc(F)cc2O)nc1)c1ccccc1F | 2100 | – |
| 8.2 | > 2000 | 220 | 27 | – | – | – | Cc1cc(F)ccc1/C=C/c1ccc(S(=O)(=O)c2ccccc2F)cn1 | 5000 | – |
| 2.6 | > 1000 | 410 | 160 | – | – | – | O=S(=O)(c1ccc(/C=C/c2ccc(F)cc2F)nc1)c1ccccc1F | > 9000 | – |
| 3.6 | > 2000 | 810 | 220 | – | – | – | O=S(=O)(c1ccc(/C=C/c2ccccc2O)nc1)c1ccccc1F | 1400 | – |
| 0.86 | > 2000 | > 4000 | – | – | 80 | 180 | O=S(=O)(c1ccccc1)c1ccc(/C=C/c2ccc(F)cc2F)nc1 | – | 45 |
| 2.6 | > 2000 | > 4000 | > 1500 | – | – | – | O=S(=O)(c1ccc(/C=C/c2ccccc2F)nc1)c1ccccc1F | > 9000 | – |
| 9.9 | > 2000 | 19 | 2.1 | – | – | – | N#Cc1cc(F)ccc1/C=C/c1ccc(S(=O)(=O)c2ccccc2F)cn1 | 1500 | – |
| 19 | > 1000 | > 4000 | > 210 | – | – | – | O=S(=O)(c1ccc(F)cc1)c1ccc(CCc2ccc(F)cc2)cn1 | 6900 | – |
| 1.8 | > 2000 | 64 | 36 | – | – | – | O=S(=O)(c1ccc(/C=C/c2ccc(F)cc2Cl)nc1)c1ccccc1F | 4800 | – |
| 4.6 | > 2000 | 160 | 35 | – | – | – | [O-][S+](c1ccc(/C=C/c2ccc(F)cc2)nc1)c1ccccc1F (configuration not stated) | 2900 | – |
| 0.79 | – | 30 | – | > 2000 | 230 | 1070 | [O-][S+](c1ccccc1)c1ccc(/C=C/c2ccc(F)cc2F)nc1 (stereo in doubt; 30) [listing 2 of 2 here] | 2800 | 90 |
| 3.5 | > 2000 | 43 | – | – | – | – | [O-][S+](c1ccc(/C=C/c2ccc(F)cc2F)nc1)c1ccccc1F (configuration not stated) | – | – |
| – | – | – | 36 | – | – | – | [O-][S+](c1ccccc1)c1ccc(/C=C/c2ccc(F)cc2F)nc1 (single isomer, unassigned; form 2) [listing 2 of 2 here] | – | – |

| Compound | Ki [1] [nM] | Ki (D(2) dopamine receptor) [nM] | Ki [2] [nM] | Ratio Ki [4] | Ki (D(2) dopamine receptor; cho) [nM] | concentration at 1 h [5] [nM] | concentration at 1 h [6] [nM] | Ki [3] [nM] | Activity (Rattus norvegicus) [%] |
| --- | --- | --- | --- | --- | --- | --- | --- | --- | --- |
| O=S(=O)(c1ccc(F)cc1)C1(F)CCN(CCc2ccc(F)cc2F)CC1 | – | – | – | 460 | – | – | – | 5600 | – |
